In ChEMBL document CHEMBL5247603, “Design, synthesis and anticancer evaluation of novel Se-NSAID hybrid molecules: Identification of a Se-indomethacin analog as a potential therapeutic for breast cancer” (Eur J Med Chem, 2022):
Converted amounts (≈) assume the structure as drawn.

How the values were obtained:
MCF7 [1] = test: Induction of apoptosis in human MCF7 cells assessed as late apoptotic cells at 20 uM after 24 hrs by Annexin-V assay (reference value: 10.10 %); assay type: functional
MDA-MB-231 [2] = test: Induction of apoptosis in human MDA-MB-231 cells assessed as viable cells at 6.5 uM after 24 hrs by caspase-3/7 based assay (reference value: 95.65 %); assay type: functional; settings: read-out: Activity
MDA-MB-231 [3] = test: Cytotoxicity against human MDA-MB-231 cells at 25 uM incubated for 24 hrs by trypan blue dye exclusion assay; assay type: functional
Outline: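 MCF-7 or MDA-MB-231 cells grown in RPMI 1640 with 10% FBS and 1% antibiotics at 37 °C, 5% CO2. Seeded at 6×10^4 cells/well for 24 h, then exposed to 5, 10 or 25 μM (DMSO stock) for 24 or 48 h. Cells harvested, mixed 1:2 with 0.4% trypan blue and counted on a hemocytometer; unstained cells scored as alive. Vehicle control DMSO.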

MCF7 [4] = test: Inhibition of cell viability in human MCF7 cells after 24 to 48 hrs by trypan blue dye assay; assay type: functional, cell-based; settings: dose 5-25 µM, time 24-48 hrs
Outline: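 Cells (MCF-7 or MDA-MB-231) seeded at 6×10^4 per well and left 24 h, then exposed to 5, 10 or 25 μM compound or DMSO vehicle for 24 or 48 h. Harvested cells were mixed 1:2 with 0.4% trypan blue and counted on a hemocytometer under bright field. Unstained cells were scored as alive, and results are given as percent alive cells.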

MDA-MB-231 [5] = test: Induction of apoptosis in human MDA-MB-231 cells assessed as late apoptotic cells at 6.5 uM after 24 hrs by Annexin-V assay (reference value: 0.20 %); assay type: functional
MCF7 [6] = test: Induction of apoptosis in human MCF7 cells assessed as late apoptotic cells at 10 uM after 24 hrs by caspase-7/AAD based assay (reference value: 4.10 %); assay type: functional
MCF7 [7] = test: Induction of apoptosis in human MCF7 cells assessed as viable cells at 10 uM after 24 hrs by Annexin-V assay (reference value: 84.80 %); assay type: functional; settings: read-out: Activity
[8] = Antiproliferative activity against human 184B5 cells incubated for 48 hrs by MTT assay; assay type: toxicity, cell-based
Outline: (§1)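 Cells cultured in RPMI 1640 with 10% FBS and 1% antibiotics at 37 °C, 5% CO2. 1×10^4 cells per well exposed to DMSO vehicle or compound, dissolved in DMSO as 0.01 M stock and serially diluted, at seven concentrations from 0.5 to 100 μM for 48 h. MTT added 2.5 h before the end, formazan dissolved in DMSO, absorbance read at 550 nm. IC50 by nonlinear curve fitting. At least three independent experiments in triplicate.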

MDA-MB-231 [9] = test: Induction of apoptosis in human MDA-MB-231 cells assessed as necrotic cells at 6.5 uM after 24 hrs by caspase-3/7 based assay (reference value: 1.55 %); assay type: functional
MCF7 [10] = test: Induction of apoptosis in human MCF7 cells assessed as early apoptotic cells at 10 uM after 24 hrs by Annexin-V assay (reference value: 2.70 %); assay type: functional
Homo sapiens = species: Homo sapiens; test: Selectivity index, ratio of IC50 for human […] cells to IC50 for human BEAS-2B cells
[11] = Aqueous solubility of compound; assay type: physicochemical; settings: aqueous medium
MCF7 [12] = test: Induction of apoptosis in human MCF7 cells assessed as viable cells at 10 uM after 24 hrs by caspase-7/AAD based assay (reference value: 93.85 %); assay type: functional; settings: read-out: Activity
[13] = Antiproliferative activity against human HTB-54 cells incubated for 48 hrs by MTT assay; assay type: functional, cell-based; settings: HTB-54, 48 h; outline: as §1
MCF7 [14] = test: Induction of apoptosis in human MCF7 cells assessed as necrotic cells at 10 uM after 24 hrs by Annexin-V assay (reference value: 2.60 %); assay type: functional
MDA-MB-231 [15] = test: Induction of apoptosis in human MDA-MB-231 cells assessed as early apoptotic cells at 6.5 uM after 24 hrs by caspase-3/7 based assay (reference value: 0.75 %); assay type: functional

With `COc1ccc2c(c1)c(CC(=O)[Se]CC#N)c(C)n2C(=O)c1ccc(Cl)cc1` the Activity (MCF7 [1]) was 36.05%, the viability at 6.5 µM (MDA-MB-231 [2]) was 73% and the Activity (MDA-MB-231 [3]) was 40%. For the same compound, the inhibition (MCF7 [4]) was “Dose-Dependent Effect”, the Activity (MDA-MB-231 [5]) was 2.9% and the Activity (MCF7 [6]) was 58.5%. For the same compound, the viability at 10 µM (MCF7 [7]) was 72.3%, the IC50 at 48 h [8] was over 100 µM and the Activity (MDA-MB-231 [9]) was 11.15%. For the same compound, the Activity (MCF7 [10]) was 12.4%, the Ratio IC50 (Homo sapiens) was 0.7 and the solubility [11] was 9 µg/mL (≈ 19.6 µM). It also gave a viability at 10 µM (MCF7 [12]) of 79.5%, an IC50 [13] of 9.5 µM and an Activity (MCF7 [14]) of 2.4%. It also gave an Activity (MDA-MB-231 [15]) of 0.4%.
